This data set is described as follows: Toxicity liver stage against HepG2, at 10uM. The data set is classed as cell-based. On the set-up: test concentration 10 uM, cell line HepG2-A16-CD81EGFP. As to conditions: human, HepG2-A16-CD81EGFP cells; read-out: INHIBITION
The essentials: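 Uninfected HepG2-A16-CD81EGFP cells, 3 × 10^3 per well, 1536-well, plated on prespotted compound at 10 μM final, parasite-free screening media added to match infected plates; puromycin 10 μM positive, DMSO 0.5% negative; run in parallel with 48 h PbLuc assay at 37 °C, 5% CO2; viability by CellTiter-Glo luminescence, normalized to controls.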
Turning to `CN(CCCSc1ccccc1)C(=O)Cn1ncc(N(C)C)cc1=O`, the cytotoxicity at 10 µM turned out to be 0.0227%.
The value for `Cc1cc(Oc2ccccc2)nc(C2CCN(CCO)CC2)n1` was -1.99%; that for `COCCN1C(=O)C[C@H]2[C@H]1CCN2Cc1cccc(C#N)c1` was 2.55%.
On to `CC1CCC(NC(=O)c2nn(C)cc2Br)CC1` (configuration not stated), for which the cytotoxicity at 10 µM is -3.76%.
In the case of `Cn1ncc2c1NC(=O)CC2c1c(Cl)cccc1Cl` (configuration not stated), the cytotoxicity at 10 µM amounted to 55.1%.
The figure for `CC(NC(=O)C1=NN(C)C(=O)CC1)c1ccc(F)cc1F` (configuration not stated) is -4.4%.
The figure for `O=C(Nc1cccc(OCc2cccc(F)c2)c1)C1COCCO1` (configuration not stated) is 8.06%; for `Cc1ncccc1CNCC1CCN(CCO)CC1` it is -22.5%; for `Cc1cnn(CC2CCCCN2Cc2cnc(C)s2)c1` (configuration not stated) it is -11.3%.
The figure for `COCCN(C(=O)c1ccsc1)c1ccc(C#N)cc1` is 4.19%; for `CC(=O)N1CCC(c2cncc(N3CCCC(O)C3)n2)CC1` (configuration not stated) it is -1.47%; for `c1ccc(NCc2ccc(Cn3ccnc3)cc2)nc1` it is 70.9%.
`Cc1cc(=O)c2cc(F)ccc2n1CC(=O)O`: the cytotoxicity at 10 µM was determined as 0.753%.
On to `COCC(=O)N1CC[C@H]2C[C@H](C)O[C@@H]2C1`, for which the cytotoxicity at 10 µM was -0.877%.
The figure for `CNS(=O)(=O)CC(=O)N1CCCc2cc(C(C)C)ccc21` is 11.8%.
The figure for `CC(=O)N1CCCC2(CCN(c3nncs3)C2)C1` (configuration not stated) is -103%.
The figure for `CCOC(=O)N1CCN(C(=O)Cc2c(C)nc(C)[nH]c2=O)CC1` is -6.31%.
Take `CCc1cnc(NCc2ccccc2Cn2cccn2)nc1`: the cytotoxicity at 10 µM is -2.45%.
On to `CCCN(CCC)S(=O)(=O)NC(C)C(=O)N(C)C` (configuration not stated), for which the cytotoxicity at 10 µM is -0.237%.
The value for `CN(Cc1n[nH]c2c1CCCC2)C(=O)c1cccc(CCC(C)(C)O)c1` was -3.87%.
The figure for `COCCNC(=O)c1ccc2c(=O)n3c(nc2c1)CCN(C)CC3` is -1.02%; for `O=C(C1CC1)N1CCCC1c1nnc2n1CCCCC2` (configuration not stated) it is -0.614%.
The figure for `CC(=O)N(Cc1ncc(C)o1)C1CCN(Cc2cccnc2)C1` (configuration not stated) is 15.3%.
For the compound `O=C1CCC2(CCN(Cc3ccoc3)CC2)N1OCc1ccccc1F`, the cytotoxicity at 10 µM was determined as 2.37%.
The figure for `N#Cc1nccnc1N1CCC(Cc2ccccc2)C1` (configuration not stated) is -8.68%; for `NCc1cc(-c2ccccc2)n2nccc2n1` it is -14.7%.
The figure for `CCNc1ncc(C(=O)N(C)Cc2nc3ccccc3n2C)cn1` is 6.09%; for `CCCS(=O)(=O)N1CCC2(CC1)CC(N1CCCC1)c1ccccc12` (configuration not stated) it is -0.664%.
In the case of `Cc1ccc2[nH]c(CO[C@H]3CN(C(=O)C4CC4)C[C@H]3F)nc2c1`, the cytotoxicity at 10 µM was -11.6%.
The value for `C=C(C)CN(CC)C(=O)Nc1ccccc1CN(C)C(C)=O` was -9.6%; that for `COc1cc(N2CC[C@@H](OC)[C@@H]2Cc2cnn(C)c2)ncn1` was -0.155%.
The value for `CCc1noc(C)c1C(=O)N1CCN(c2nc(C)cc(OC)n2)CC1` was -13.8%; that for `CCc1ccc(C2CCCCCN2Cc2nc(CCOC)no2)o1` (configuration not stated) was 1.15%; that for `CC(=O)NCC1CCN(C(=O)c2ccc(Sc3ccccn3)cc2)CC1` was 9.15%.
The figure for `CCc1nnc2n1CCN(C(=O)c1cc(C)n(-c3ccccc3)c1C)C2` is -8.7%; for `CS(=O)(=O)NCC1CCCN(C(=O)c2ccc3c(c2)CCC3)C1` (configuration not stated) it is -5.52%; for `O=C(Cc1csc(-c2ccco2)n1)N1CCN(c2ccccc2O)CC1` it is -10.7%.
With `Cc1nn(C)c(C)c1-c1c(-c2ccccc2)ncn1[C@H](CO)C(=O)O`, the cytotoxicity at 10 µM is -2.34%.
As to `O=C1Nc2ccccc2CN(CC2CC2)C12CCNC2` (configuration not stated), the cytotoxicity at 10 µM was determined as 6.09%.
For the compound `COCC(=O)Nc1ccnn1-c1ccc(Cl)cc1`, the cytotoxicity at 10 µM is 2.18%.
The value for `Cc1ccc(-c2ccc(C(=O)NCCS(N)(=O)=O)c(F)c2)cc1` was 11.3%; that for `Cc1n[nH]c(C)c1C1COCCN1C(=O)c1cc(Cl)c[nH]1` (configuration not stated) was -4.12%; that for `Cc1ccsc1CNC(=O)N1CCC(Cc2cnn(C)c2)C1` (configuration not stated) was -6.6%.
The value for `OCc1csc(N2C[C@@H](CN3CCCCCC3)[C@@H](CO)C2)n1` was 2.65%.
The figure for `CC(C)Cc1nc(NC(=O)c2cccnc2)n[nH]1` is -1.18%.
As for `CC(C)Cc1noc(CN2CCCC(Cn3cncn3)C2)n1` (configuration not stated), the cytotoxicity at 10 µM is -2.6%.
The figure for `O=C(CCNCc1cccc2c1OCCCO2)NC1CCCC1` is 0.66%; for `CC(c1ccco1)N(C)Cc1nc2c(cnn2C)c(=O)[nH]1` (configuration not stated) it is -3.29%; for `COCCNC(=O)NCCc1cccc(OC)c1O` it is 9.31%.
In the case of `COc1ccccc1CN1C(=O)O[C@@H]2CN(c3ccccn3)C[C@@H]21`, the cytotoxicity at 10 µM was 5.97%.
The figure for `CC(CNC(=O)NCc1ccco1)CC1(C)OCCO1` (configuration not stated) is -7.25%; for `Cc1ccccc1OC1(C(=O)O)CCN(C(=O)CCc2ccco2)CC1` it is 1.5%.
Consider `COc1ncc(NCc2ccc(F)cc2)cc1C(N)=O`, for which the cytotoxicity at 10 µM was -0.976%.
Take `CN(CC(=O)NCC(O)c1cccc(F)c1)C(=O)OC(C)(C)C` (configuration not stated): the cytotoxicity at 10 µM came to 1.2%.
The figure for `CO[C@H]1CN(C(=O)OC(C)(C)C)CC1NCc1ccn(C)c1` (some centres not stated) is -45.9%; for `CN(C)c1ccc(C(O)CNS(=O)(=O)C2CC2)cc1` (configuration not stated) it is -4.99%.
The figure for `CN(C1CCN(c2ccccn2)CC1)S(=O)(=O)c1cccs1` is 13.3%.
The figure for `CN(C)C(=O)c1ccc(CNc2c(Cl)cccc2C#N)cc1` is -50.6%.
For the compound `Cc1nccnc1N1C[C@H](NC(=O)CNS(C)(=O)=O)[C@@H](C2CC2)C1`, the cytotoxicity at 10 µM was -10.3%.
The value for `Cc1nc(SCC(=O)Nc2ccc(C(N)=O)cc2)c(C#N)c(C)c1C` was -5.28%; that for `Cc1cnn(CC(=O)N2CCCN(c3ncccc3C#N)CC2)c1` was -4.37%.
The value for `CCc1ccccc1OC1CN(C(=O)c2cccs2)C1` was 13.7%; that for `CC(C)Cn1cncc1CNC(=O)c1cccc(CC2CCNCC2)c1` was -4.47%; that for `CN(C)C(=O)c1ccccc1NC(=O)N[C@@H]1c2ccccc2C[C@@H]1O` was -43.1%.
Consider `Cc1cccc(CC(=O)N2CCCCC2CN)c1` (configuration not stated), for which the cytotoxicity at 10 µM was determined as 5.68%.
The figure for `Cc1ccccc1C(=O)N1CCO[C@H]2[C@H](OCCN(C)C)CC[C@@H]21` is -2.95%.
Regarding `CCC(O)(CNCc1ncc[nH]1)c1ccc(Br)cc1` (configuration not stated), the cytotoxicity at 10 µM was determined as 3.54%.
As to `CS(=O)(=O)NC(=O)c1ccn(-c2ccc(Cl)c(Cl)c2)n1`, the cytotoxicity at 10 µM is 6.96%.
The value for `Cc1cc(C)n(CC2CCCN2C(=O)Cc2cn3ccsc3n2)n1` (configuration not stated) was -12.5%; that for `CC(=O)NCC(=O)N1C[C@H](OCc2cccnc2)[C@H]2COC[C@H]21` was -7.12%.
The figure for `COC(CNC(=O)c1cc(C)on1)c1ccccc1C` (configuration not stated) is -17.8%; for `Cc1ccc(CN2CCOC3(CCN(CC4CCOC4)CC3)C2)cc1` (configuration not stated) it is -117%; for `CNC(=O)N1CC[C@@H]2CN(Cc3cccc(Cl)c3)S(=O)(=O)[C@@H]2CC1` it is 0.748%.
The value for `CCn1cnnc1CNC(=O)CCC(=O)c1ccc2c(c1)OCCO2` was -3.59%; that for `CN1C(=O)[C@@H]2CC[C@H]1CN(Cc1cccc(OCc3ccccn3)c1)C2` was 5.52%.
For the compound `Cc1ccc(Cn2nc(C)c3c(C(=O)O)c(Cl)c(C4CC4)nc32)cc1`, the cytotoxicity at 10 µM was found to be 6.75%.
On to `COc1cccc(COCC(=O)NC(C(N)=O)c2ccccc2)c1` (configuration not stated), for which the cytotoxicity at 10 µM was -3.73%.
The value for `COC(=O)c1ccc(CN(C(C)C)C(C)C)o1` was 2.21%; that for `Cc1nn(C)c2nc(N(Cc3cnn(C)c3)C3CCCCC3)sc12` was -1.24%; that for `COCc1ccccc1CNc1cc(N2CCCC2CO)ncn1` (configuration not stated) was -1.81%.
`O=C(NC1CC1)[C@H]1C[C@@H]2CCN(Cc3ccc4c(c3)OCO4)C[C@@H]2O1`: the cytotoxicity at 10 µM was 0.782%.
The figure for `CN(Cc1cnn(C)c1)Cc1nc(CCc2ccccc2)no1` is -26.1%.
As for `CCOc1ccc(NC(=O)NC2CCc3nc(C)nn3C2)cc1Cl` (configuration not stated), the cytotoxicity at 10 µM is -3.81%.
On to `O=C(CCn1cccn1)NCCOc1cccc(Cl)c1`, for which the cytotoxicity at 10 µM is -2.48%.
The figure for `CCCOCCOC(=O)c1ccc2c(c1)[nH]c(=O)n2C` is -16.4%.
The figure for `COCCOCC(=O)NCc1ccc(N(C)C)nc1` is 8.87%.
On to `Cc1nc(-c2cccc(C(=O)N(C)C)c2)cs1`, for which the cytotoxicity at 10 µM was found to be 1.77%.
The value for `COc1ccc(CN2CC[C@@H]3CN(S(C)(=O)=O)CCO[C@@H]3C2)cc1` was -1.55%.
The figure for `CC(C)Oc1cccc(F)c1C(C(=O)O)N(C)Cc1ccon1` (configuration not stated) is -33.5%; for `Cc1nnc(N2CCCC3(CN(Cc4cccnc4)CCO3)C2)o1` (configuration not stated) it is 4.96%.
The value for `Cn1ccnc1CN(Cc1cccnc1)CC1CCCO1` (configuration not stated) was 15.2%.
In the case of `O=c1[nH]nc2c(S(=O)(=O)N3CCCCC3)cccn12`, the cytotoxicity at 10 µM was determined as 2.41%.
The value for `CC(C)c1nnc(CN(C)Cc2ccccc2-c2ccccc2)o1` was 5.98%.
The value for `CC(C)(C)c1nnc2n1C(C(=O)N1CCN(c3ncccn3)CC1)CC2` (configuration not stated) was -7.46%; that for `Cc1cc2c(cc1CNC(Cc1cccs1)c1nccs1)OCO2` (configuration not stated) was 6.76%.
`O=C(CCc1ccccn1)NC1CCN(c2cccc(Cl)c2)C1` (configuration not stated): the cytotoxicity at 10 µM stood at 17.1%.
For `CCCc1ccc(S(=O)(=O)NC2(CC(N)=O)CCC2)cc1`, the cytotoxicity at 10 µM stood at 17.9%.

The values above are taken from ChEMBL document CHEMBL4513216, “Probing the Open Global Health Chemical Diversity Library for Multistage-Active Starting Points for Next-Generation Antimalarials” (ACS Infect Dis, 2020).
